Inhibition data for 93 compounds are collected here from PubChem BioAssay AID588478 (ICCB-Longwood Screening Facility, Harvard Medical School, 2011).

SMILES strings stand for the structures. The campaign covered roughly 330,000 compounds. About 1,100 (0.33%) were called active. The list comes from a sample in which actives are over-represented; it also holds similar structures and randomly drawn compounds. Unmarked numbers belong to inactive results.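 Rule for the calls: active = mean inhibition over replicate wells above about 20% (limit read from the data); inactive = the rest.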

Sequence of Ubiquitin carboxyl-terminal hydrolase isozyme L5 (Homo sapiens) (Q9Y5K5 whole entry, looked up): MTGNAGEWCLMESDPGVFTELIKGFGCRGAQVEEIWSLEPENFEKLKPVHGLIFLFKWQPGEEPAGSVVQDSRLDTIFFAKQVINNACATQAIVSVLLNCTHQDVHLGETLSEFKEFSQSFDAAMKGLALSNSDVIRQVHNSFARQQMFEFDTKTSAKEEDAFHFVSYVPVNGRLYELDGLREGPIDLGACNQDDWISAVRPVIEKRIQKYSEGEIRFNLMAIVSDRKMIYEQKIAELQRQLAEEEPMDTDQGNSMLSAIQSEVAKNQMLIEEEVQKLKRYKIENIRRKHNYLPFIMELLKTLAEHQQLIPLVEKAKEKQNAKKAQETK

This test deals with Ubiquitin carboxyl-terminal hydrolase isozyme L5 (Homo sapiens) (UniProt Q9Y5K5). Kind of test: inhibitors of human UCH37 deubiquitinase, primary screen, biochemical, Ub-AMC cleavage, fluorescence (AID 588478).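 Note: 0% = compound-free wells with enzyme and 100% = wells lacking proteasome.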 Conditions: purified proteasome/UCH37, Ub-AMC cleavage fluorescence; stronger effect = higher value; concentration not given here. The method, boiled down:
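Material: Human UCH37 enzyme supplied as purified proteasome complex | Schedule: 30 min preincubation with enzyme, 25 min cleavage at room temperature | Detection: AMC fluorescence 355/460 nm | Measure: % inhibition of Ub-AMC cleavage fluorescence | Controls: Wells without proteasome as full block, compound-free enzyme plus substrate as uninhibited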
One may read the inhibition as the drop in the measured response relative to a control, in per cent. `CC(=NNC(=O)Cc1c(Cl)cccc1Cl)c1cccnc1`: the inhibition was 4.49%.

As for `Cc1cc(C)nc(SCC(=O)N(C)C)n1`, the inhibition was 4.9%.

For the compound `Cc1nnsc1C(=O)NN=Cc1ccccc1`, the inhibition is -1.09%. In the case of `Cc1cc(Nc2ccc(N3CCOCC3)cc2)c2cccc(C)c2n1`, the inhibition is 9.4%. With `COCCN1C=C2C(=O)C(C)(OC(=O)C3CCCC3)C(=O)C=C2C=C1c1ccsc1` (stereo not drawn), the inhibition is 46.2% (active). Take `CCCOc1ccc(/C(O)=C2/C(=O)C(=O)N(CCN(C)C)C2c2ccc(OC)c(OC)c2)cc1` (stereo not drawn): the inhibition was 9.6%. With `Cc1cc(=O)n2nc(N3CCCC(C(=O)NCCC4=CCCCC4)C3)sc2n1` (stereo not drawn), the inhibition was 4.22%. As to `CC(=O)N1C(=O)/C(=C2\SC(=S)N(NC(=O)c3ccc(O)cc3)C2=O)c2ccccc21`, the inhibition is 40.9% (active).

Take `CCOC(=O)c1ccccc1OC(=O)Oc1ccccc1C(=O)OCC`: the inhibition is 2.7%. `O=C(O)c1ccc2c(c1)C(=O)N(NC(=O)c1ccc(O)cc1)C2=O`: the inhibition was 7.31%.

As for `COC(=O)c1ccc(C=NNC(=O)CNc2cccc(C)c2)cc1`, the inhibition was 1.65%. As for `CCN1C[C@@H]2[C@@H]3C(=O)N(C)C(=O)[C@@H]3[C@](C)(C1=O)N2C(=O)c1ccccc1`, the inhibition was 1.29%.

As for `O=C(CN1CCN(C(=O)c2ccco2)CC1)Nc1ccc2c(c1)OCO2`, the inhibition is 1.43%. Take `COc1cccc(/C=C/C(=O)OCC(=O)N2CCN(c3ccccc3)CC2)c1`: the inhibition was -11.1%.

With `O=C(CC1OC(=O)c2ccccc21)NC1CCCCC1` (stereo not drawn), the inhibition was 26% (active). As to `COC(=O)[C@H](Cc1ccccc1)NC(=O)[C@@H]1C[C@H]1[C@@H](NC(=O)OCc1ccccc1)c1ccccc1`, the inhibition was 1.36%. Turning to `C#CCOCCOCCOCCNc1nc(N2CCN(C(=O)[C@H](CCCN=C(N)N)n3cc(C(N)[C@@H](C)CC)nn3)CC2)nc(N2CCN(C(=O)[C@H](CO)n3cc([C@@H](N)C(C)C)nn3)CC2)n1` (stereo partly drawn), the inhibition is 3.95%. With `N#C/C(=C\c1ccc(O)c(O)c1)C(=O)NCc1ccccc1` the figure was 4.82%; with `CCCS(=O)(=O)N1CCC(C(=O)NCCCN(C)Cc2ccccc2)CC1`, -3.1%. Consider `CCOc1cc(C=NNC(=O)C(N)=O)cc(Br)c1O`, for which the inhibition is 13.3%. Take `Cc1cccc(OCC(=O)NN=C/C=C/c2ccc3c(c2)OCO3)c1C`: the inhibition is -10.5%. For the compound `O=C(NN=C(c1ccccc1)c1cccnc1)c1ccc(O)cc1`, the inhibition is 4.07%. As for `Cc1ccc(C=NNC(=O)CNC(=O)COc2ccccc2)o1`, the inhibition is 6.97%.

Consider `Cc1cc(/C=C2/C(=N)N3C(=NC2=O)SN=C3S(C)(=O)=O)c(C)n1-c1ccccc1`, for which the inhibition was 33.8% (active). With `O=C(NN=C/C(Br)=C/c1ccccc1)NC1CCCCC1` the figure was 4.04%; with `O=C(NN=Cc1ccc(-c2ccccc2[N+](=O)[O-])o1)C1COc2cc3ccccc3cc2O1` (stereo not drawn), 7.82%; with `CCOc1ccc(C=NNC(=O)c2nnn(-c3nonc3N)c2COc2ccc(F)cc2)cc1`, -139%. `C[C@H](NC(=O)c1ccccc1Cl)C(=O)OCC(=O)N1CCN(c2ccccc2)CC1`: the inhibition is 0.507%. Turning to `COc1ccc2c(c1)c(C(=O)NN=Cc1ccc(Br)cc1)c(C)n2C`, the inhibition is 2.61%.

Regarding `COc1ccc(NC(=O)ON=Cc2ccccc2)cc1`, the inhibition is 2.45%. Turning to `COc1cc(C=NNS(=O)(=O)c2ccc(C)cc2)ccc1OCc1ccc(C(=O)O)cc1`, the inhibition is 3.97%. As for `Cc1cc([N+](=O)[O-])cc(C=Nn2c(C)nc3ccccc3c2=O)c1O`, the figure is 12.9%; as for `Cc1[nH]c2ccccc2c1C=NNC(=O)CCC(=O)NCc1ccccc1`, 2.82%.

On to `COc1ccc(CCNC(=O)CSc2nc(C)nc3c2oc2ccccc23)cc1OC`, for which the inhibition is 1.13%. With `COc1cc(OC)cc(C(=O)NN=Cc2ccoc2)c1` the figure was 1.2%.

Turning to `CCC(=NNC(=O)Cc1ccc(Br)cc1)c1cccs1`, the inhibition was 0.706%. With `O=C(c1ccc(-n2cnnn2)cc1)N1CCN(C(c2ccccc2)c2ccccc2)CC1`, the inhibition was 26.6% (active). In the case of `COC(=O)Cc1cc(=O)[nH]c(N=C(N)Nc2ccc(C)cc2C)n1`, the inhibition was -0.633%. With `Cc1cc(=O)oc2c3c(ccc12)OCC3=NN`, the inhibition was -22.9%. As to `CCOC(=O)c1cc(C(C)=NOC(=O)c2ccc(C(C)(C)C)cc2)on1`, the inhibition was 4.76%. `CC(=O)OC[C@H]1O[C@@H](ON=C[C@@H](C)[C@H](OCc2ccccc2)C(C)C)[C@H](OC(C)=O)[C@@H](OC(C)=O)[C@@H]1OC(C)=O`: the inhibition was 1.03%. For `O=S1(=O)CCC(=NNc2ccc(C(F)(F)F)cn2)c2cc(F)ccc21`, the inhibition is 0.609%.

`CCOc1cc(C=NO)ccc1OS(=O)(=O)c1ccc(C)cc1`: the inhibition is -0.715%. Take `CC(C)NC(=O)/C(C#N)=C\c1ccc(N(C)C)c(Br)c1`: the inhibition was 35.8% (active).

Take `CC(=O)Oc1ccc2c(c1)C(=O)c1ccccc1C2=O`: the inhibition is 6.5%. For the compound `Cc1ccc(NC(=O)N2CCC(c3nc4c(nnn4Cc4c(F)cccc4Cl)c(=O)[nH]3)CC2)cc1`, the inhibition was 1.34%. `CCN(CC)CCn1c2ccc(Cl)cc2c2nc(C)sc21`: the inhibition is 7.52%. `COc1cc(C(C(=O)NC2CCCC2)N(C(=O)c2ccco2)c2ccccc2C(C)=O)cc(OC)c1OC` (stereo not drawn): the inhibition was 4.15%. Take `C=CCN1C(=O)c2ccc(C(=O)N3CCC(C(=O)OCC)CC3)cc2C1=O`: the inhibition was -0.969%.

On to `O=[N+]([O-])c1ccc(N(CCO)Cc2ccccc2)c([N+](=O)[O-])c1`, for which the inhibition was 6.59%. As to `O=[N+]([O-])c1ccc2c(c1)Nc1nc3ccccc3nc1N2`, the inhibition was 0.978%. In the case of `COc1nc(N(C)C)nc(N2CC(=O)N(CCNS(=O)(=O)c3ccc(C)cc3)C2=N)n1`, the inhibition is -1.6%. Turning to `Nc1c(Cl)cc(-c2csc(N3CCCC3c3nc4cc(Cl)c(Cl)cc4n3CCOCCO)n2)cc1Cl` (stereo not drawn), the inhibition is 28% (active). With `O=C(NN=Cc1ccc(O)cc1)c1csc2ccccc12` the figure was 3.7%; with `O=C(O)C(c1ccccc1)N1C(=O)/C(=C\c2ccc(-c3cccc(Cl)c3)o2)SC1=S` (stereo not drawn), 37.5% (active). As to `CCN1C(=O)CSC1=NS(=O)(=O)c1ccc(Cl)cc1`, the inhibition was -0.232%. As to `COc1ccccc1/C=C/C=NN1CCN(Cc2ccc(Cl)cc2)CC1`, the inhibition was 5.57%.

`COc1ccc(/C(O)=C2/C(=O)C(=O)N(CCCN(C)C)C2c2ccccc2)cc1OC` (stereo not drawn): the inhibition is 8.49%. With `CC(=NNC(=O)c1cccc(NN=C(C)c2ccco2)c1)c1ccco1` the figure was 1.7%; with `COC(=O)c1ccc(-c2ccc(C=NN3C(=O)C4C5C=CC(CC5)C4C3=O)o2)cc1` (stereo not drawn), -1.63%. Consider `N#C/C(=C/c1ccc(N2CCCCC2)o1)C(=O)NCCc1c[nH]c2ccccc12`, for which the inhibition was 11.5%. As for `O=C(CNC(=O)c1ccncc1)NN=Cc1cccc([N+](=O)[O-])c1`, the figure is 1.21%; as for `CC(C)(C)OC(=O)CNC(=O)c1[nH]cnc1C(=O)N[C@@H](Cc1ccccc1)C(=O)OCc1ccccc1`, 0.224%; as for `CCCCCCCCn1c2c(c(=N)c3c1CCC3)CCCC2`, 25.7% (active). Take `CC(=N/N=C1/NC(=O)C(CC(=O)NCc2ccccc2)S1)C(C)C` (stereo not drawn): the inhibition is 3.63%. Regarding `COc1ccc(C=NNC(=O)CSc2ccccn2)cc1OC`, the inhibition is 5.41%. With `O=C1Nc2ccc([N+](=O)[O-])cc2C1=Nc1cccc(CO)c1`, the inhibition was 55.8% (active).

Take `COc1cc(C=NN(C)C)ccc1OC(=O)c1cccs1`: the inhibition was 0.992%.

Take `CCCOc1ccc(CNC(=O)C2CCN(c3nn4c(=O)cc(C)nc4s3)CC2)cc1`: the inhibition was 1.32%.

`COc1ccc(Cn2nnc3c(=O)[nH]c(C4CCN(C(=O)c5ccccc5Cl)CC4)nc32)cc1`: the inhibition was 35.6% (active). For the compound `COC1=C(N2CCOCC2)C(=O)c2ccccc2C1=O`, the inhibition was 33.9% (active). With `CN(C)c1ccc(C=NNC(=O)c2nonc2N)cc1[N+](=O)[O-]`, the inhibition is 20.3% (active). Regarding `CCOC(=O)c1cccc(NC(=O)CCOc2ccccc2)c1`, the inhibition is 0.512%. With `CCOc1cc(C=NNC(=O)C(=O)N2CCCC2)ccc1O`, the inhibition is 7.79%. As for `Cc1nnc(NN=Cc2ccccn2)[nH]c1=O`, the inhibition is 1.91%. As for `CC(OC(=O)c1c(F)cccc1F)C(=O)NCCC1=CCCCC1` (stereo not drawn), the figure is 29% (active); as for `CC(C)(C)c1ccc(C=NNC(=S)Nc2cccnc2)cc1`, 2.4%; as for `O=C(CCCCO)CCCCCCCCC1NC(CO)C(O)C1O[C@@H]1OC(CO)C(O)C(O)C1O` (stereo partly drawn), 1.76%.

In the case of `Cc1ccc(Nc2cc(C)nc3c(C)ccc([N+](=O)[O-])c23)cc1`, the inhibition is 42.3% (active). As for `Cc1nn(C)c(C(=O)NN=Cc2cccnc2)c1Cl`, the figure is 1.1%; as for `CCC(=NNC(=O)Nc1nonc1N)c1ccc(OC)c(OC)c1`, 2.18%; as for `COc1cccc(C2/C(=C(/O)c3ccc(F)cc3)C(=O)C(=O)N2CCN(C)C)c1` (stereo not drawn), 26.3% (active).

For the compound `Cn1ccc(=Nc2ccc(NC(=O)c3ccc(N=c4ccn(C)c5ccc([N+](=O)[O-])cc45)cc3)cc2)cc1`, the inhibition was 27.5% (active).

On to `COc1ccc(C(=O)COC(=O)c2ccc([N+](=O)[O-])s2)cc1OC`, for which the inhibition is 4.79%. For `O=C(CN(Cc1ccccc1)S(=O)(=O)c1ccc2c(c1)OCCO2)NN=Cc1cccc(Br)c1`, the inhibition is 0.583%. With `COc1cccc(C=NNc2cc(-n3nc(C)cc3-c3ccccc3)ncn2)c1O` the figure was 3.24%; with `Nc1nonc1C(=O)NN=Cc1ccc(-c2cccc([N+](=O)[O-])c2)o1`, 9.92%; with `Cc1nn(-c2ccccc2)c(Cl)c1C=NO`, 1.54%. As for `O=C(c1ccccc1)N1CCC(CC2CC(c3ccc(Cl)cc3)=NO2)(C(=O)NCC2CCCCC2)CC1` (stereo not drawn), the inhibition is 22.5% (active). Consider `O=C(O)c1cc(NN=Cc2ccncc2)ccc1Cl`, for which the inhibition was 14.4%.

As for `Cc1cc(C)n2nc(C(=O)NN=Cc3cccc(Cl)c3)nc2n1`, the inhibition was 4.88%. In the case of `CC(=NNC(=O)c1ccc2c(c1)OCO2)c1ccc(O)cc1`, the inhibition is 3.15%.

With `CC(=O)CC(CC(=O)NC1CCCCC1)c1ccccc1` (stereo not drawn), the inhibition was 3.65%.
